This passage reports MIC and inhibition results from ChEMBL document CHEMBL1140069, “In vitro antifungal activity of polyfunctionalized 2-(hetero)arylquinolines prepared through imino Diels-Alder reactions” (2008).

Holding throughout (type): functional
In experiment [1] the test system is Trichophyton mentagrophytes. The experiment can be described thus: Antifungal activity against Trichophyton mentagrophytes ATCC 9972 after 48 hrs by broth microdilution technique. Particulars: ATCC 9972, 48 h. In a few lines:
(§1)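 CLSI broth microdilution: M-27 A2 for yeasts and M-38 A for filamentous fungi. Medium is RPMI-1640 buffered to pH 7.0 with MOPS. Compound is diluted twofold from 250 to 0.98, final DMSO ≤2%. Inoculum is 1–5 × 10³ CFU/mL. Plates are incubated at 35 °C in a moist, dark chamber and read visually at 48 h. MIC100 is the lowest concentration giving total growth inhibition versus drug-free control.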

Experiment [2] concerns Cryptococcus neoformans. Put plainly: Antimicrobial activity against Cryptococcus neoformans ATCC 32264 at 6.25 ug/ml after 48 hrs. Conditions: ATCC 32264, 48 h. The gist of the method:
(§2)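 Percent growth inhibition in 96-well microplates. Compound stocks in DMSO (≤2%) were diluted in RPMI-1640 to final 100–6.25 µg/mL, and 100 µL inoculum was added (final 200 µL). Controls were a growth well (inoculum with matching DMSO, no compound) and a sterility well (no inoculum). Inhibition was calculated against growth and sterility wells.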

Experiment [3] concerns Candida albicans. The experiment can be described thus: Antimicrobial activity against Candida albicans C127 isolate at 6.25 ug/ml after 24 hrs. Conditions: C127, 24 h. In a few lines: (§3)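 Growth-inhibition microplate test. Strains are grown on Sabouraud-chloramphenicol agar for 48 h at 30 °C, and inoculum is added to RPMI-1640 containing compound at a final 100–6.25, with DMSO ≤2%. Each strain has a growth control (same DMSO, no compound) and a sterility control.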

The subject of experiment [4] is Candida albicans. The experiment can be described thus: Antimicrobial activity against Candida albicans C130 isolate at 6.25 ug/ml after 24 hrs. In a few lines: as §3
The subject of experiment [5] is Pichia kudriavzevii. Put plainly: Antimicrobial activity against Candida krusei C117 isolate at 6.25 ug/ml after 24 hrs. The gist of the method:
as §2

Experiment [6] concerns Candida albicans. The experiment can be described thus: Antimicrobial activity against Candida albicans ATCC 10231 at 6.25 ug/ml after 24 hrs. Conditions: ATCC 10231, 24 h. In a few lines: as §3
Experiment [7] deals with Cryptococcus neoformans. The experiment can be described thus: Antimicrobial activity against Cryptococcus neoformans IM 042074 isolate at 6.25 ug/ml after 48 hrs. The gist of the method: as §2
The subject of experiment [8] is Cryptococcus neoformans. The experiment can be described thus: Antimicrobial activity against Cryptococcus neoformans IM 031631 isolate at 6.25 ug/ml after 48 hrs. The gist of the method: as §2
In experiment [9] the test system is Cryptococcus neoformans. The experiment can be described thus: Antimicrobial activity against Cryptococcus neoformans IM 052470 isolate at 6.25 ug/ml after 48 hrs. The gist of the method:
as §2

For experiment [10], the system named is Aspergillus fumigatus. The experiment can be described thus: Antifungal activity against Aspergillus fumigatus ATTC 26934 after 48 hrs by broth microdilution technique. In a few lines:
as §1
(In general: Dilution methods test growth across graded concentrations, often in twofold steps.)

Experiment [11] concerns Candida albicans. The experiment can be described thus: Antimicrobial activity against Candida albicans C129 isolate at 6.25 ug/ml after 24 hrs. In a few lines:
as §3

The test system of experiment [12] is Cryptococcus neoformans. Put plainly: Antimicrobial activity against Cryptococcus neoformans IM 961951 isolate at 6.25 ug/ml after 48 hrs. In a few lines: (§4)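 Clinical Cryptococcus isolates kept on Sabouraud-dextrose agar slopes; inoculum 1–5 × 10³ CFU/mL. Quinoline DMSO stocks were diluted in RPMI-1640 to final 100–6.25 µg/mL, with DMSO ≤2%. An equal volume of inoculum was added (200 µL per well). Run in triplicate.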

The test system of experiment [13] is Candida albicans. Put plainly: Antimicrobial activity against Candida albicans C128 isolate at 6.25 ug/ml after 24 hrs. The gist of the method: as §3
Experiment [14] relates to Nannizzia gypsea. Put plainly: Antifungal activity against Microsporum gypseum C115 after 48 hrs by broth microdilution technique. In a few lines:
as §1

The subject of experiment [15] is Cryptococcus neoformans. Put plainly: Antimicrobial activity against Cryptococcus neoformans IM 031706 isolate at 6.25 ug/ml after 48 hrs. In a few lines:
as §2

Experiment [16] concerns Aspergillus niger. The experiment can be described thus: Antifungal activity against Aspergillus niger ATCC 9029 after 48 hrs by broth microdilution technique. Conditions: ATCC 9029, 48 h. The gist of the method:
as §1

Experiment [17] has as its system Candida albicans. The experiment can be described thus: Antimicrobial activity against Candida albicans C126 isolate at 6.25 ug/ml after 24 hrs. The gist of the method: as §3
For experiment [18], the system named is Saccharomyces cerevisiae. Put plainly: Antifungal activity against Saccharomyces cerevisiae ATCC 9763 after 48 hrs by broth microdilution technique. Particulars: ATCC 9763, 48 h. In a few lines:
as §1

For experiment [19], the system named is Cryptococcus neoformans. Put plainly: Antimicrobial activity against Cryptococcus neoformans IM 00319 isolate at 6.25 ug/ml after 48 hrs. The gist of the method:
as §2

Experiment [20] relates to Cryptococcus neoformans. The experiment can be described thus: Antimicrobial activity against Cryptococcus neoformans IM 983036 isolate at 6.25 ug/ml after 48 hrs. The gist of the method: as §4
For experiment [21], the system named is Aspergillus flavus. Put plainly: Antifungal activity against Aspergillus flavus ATCC 9170 after 48 hrs by broth microdilution technique. Particulars: ATCC 9170, 48 h. The gist of the method:
as §1

The test system of experiment [22] is Candida albicans. The experiment can be described thus: Antifungal activity against Candida albicans ATCC 10231 after 48 hrs by broth microdilution technique. Conditions: ATCC 10231, 48 h. In a few lines: as §1
For experiment [23], the system named is Cryptococcus neoformans. The experiment can be described thus: Antifungal activity against Cryptococcus neoformans ATCC 32264 after 48 hrs by broth microdilution technique. Conditions: ATCC 32264, 48 h. In a few lines: as §1
Experiment [24] concerns Cryptococcus neoformans. Put plainly: Antimicrobial activity against Cryptococcus neoformans IM 972724 isolate at 6.25 ug/ml after 48 hrs. In a few lines:
as §4

Experiment [25] relates to Cryptococcus neoformans. The experiment can be described thus: Antimicrobial activity against Cryptococcus neoformans IM 972751 isolate at 6.25 ug/ml after 48 hrs. The gist of the method:
as §4

Experiment [26] concerns Candida tropicalis. The experiment can be described thus: Antimicrobial activity against Candida tropicalis C131 isolate at 6.25 ug/ml after 24 hrs. In a few lines:
as §2

For experiment [27], the system named is Candida parapsilosis. Put plainly: Antimicrobial activity against Candida parapsilosis C124 isolate at 6.25 ug/ml after 24 hrs. Particulars: Lodderomyces parapsilosis. The gist of the method:
as §2

Experiment [28] concerns Cryptococcus neoformans. The experiment can be described thus: Antimicrobial activity against Cryptococcus neoformans IM 983040 isolate at 6.25 ug/ml after 48 hrs. In a few lines:
as §4

Experiment [29] relates to Trichophyton rubrum. The experiment can be described thus: Antifungal activity against Trichophyton rubrum C110 after 48 hrs by broth microdilution technique. In a few lines: as §1
Experiment [30] has as its system Nakaseomyces glabratus. The experiment can be described thus: Antimicrobial activity against Candida glabrata C115 isolate at 6.25 ug/ml after 24 hrs. In a few lines:
as §2

Experiment [31] deals with Trichophyton rubrum. Put plainly: Antifungal activity against Trichophyton rubrum C135 isolate. Particulars: read-out: MIC100.
The test system of experiment [32] is Trichophyton rubrum. Put plainly: Antifungal activity against Trichophyton rubrum C133 isolate. Conditions: read-out: MIC100.
Experiment [33] relates to Trichophyton mentagrophytes. Put plainly: Antifungal activity against Trichophyton mentagrophytes C943 isolate. Conditions: read-out: MIC100.
Experiment [34] has as its system Trichophyton mentagrophytes. Put plainly: Antifungal activity against Trichophyton mentagrophytes C132 isolate. Particulars: read-out: MIC100.
The test system of experiment [35] is Trichophyton mentagrophytes. Put plainly: Antifungal activity against Trichophyton mentagrophytes C539 isolate. Particulars: read-out: MIC100.
Experiment [36] has as its system Trichophyton rubrum. The experiment can be described thus: Antifungal activity against Trichophyton rubrum C137 isolate. Particulars: read-out: MIC100.
The test system of experiment [37] is Trichophyton rubrum. The experiment can be described thus: Antifungal activity against Trichophyton rubrum C136 isolate. Particulars: read-out: MIC100.
Experiment [38] concerns Trichophyton mentagrophytes. The experiment can be described thus: Antifungal activity against Trichophyton mentagrophytes C364 isolate. Conditions: read-out: MIC100.
Experiment [39] relates to Trichophyton mentagrophytes. The experiment can be described thus: Antifungal activity against Trichophyton mentagrophytes C131 isolate. Particulars: read-out: MIC100.

Each structure is given as a SMILES string. Converted amounts (≈) assume the structure as drawn.

As a reminder, the inhibition is the relative decrease from the control value, in per cent. Higher therefore signals a response far below the control. In the case of `CC(=O)N1CCN(c2ccc(OCC3COC(Cn4ccnc4)(c4ccc(Cl)cc4Cl)O3)cc2)CC1` (configuration not stated) [KETOCONAZOLE], the MIC in experiment [1] was found to be 0.025 mg/L (≈ 0.047 µM); in [10] it was 0.125 mg/L (≈ 0.235 µM); in experiment [14], 0.05 mg/L (≈ 0.0941 µM); in experiment [16], 0.25 mg/L (≈ 0.47 µM); in experiment [18], 0.5 mg/L (≈ 0.941 µM); in [21], 0.5 mg/L (≈ 0.941 µM). In addition, the MIC in [22] is 0.5 mg/L (≈ 0.941 µM); in experiment [23] it was 0.25 mg/L (≈ 0.47 µM); in experiment [29] (read-out: MIC), 0.025 mg/L (≈ 0.047 µM). Besides, the inhibition at 6.25 µg/mL in experiment [2], in experiment [3], in experiment [4], in [5], in experiment [6] and in experiment [7] was 100% in each case. The inhibition at 6.25 µg/mL in experiment [8], in experiment [9], in experiment [11], in experiment [12], in experiment [13] and in experiment [15] was 100% in each case. For the same compound, the inhibition at 6.25 µg/mL in experiment [17], in [19], in experiment [20], in [24], in [25] and in experiment [26] was 100% throughout. The inhibition at 6.25 µg/mL in experiment [27], in [28] and in [30] was 100% throughout.
`CN(C/C=C/C#CC(C)(C)C)Cc1cccc2ccccc12` [TERBINAFINE]: the MIC is 0.04 mg/L (≈ 0.137 µM) in experiment [1]; 0.006 mg/L (≈ 0.0206 µM) in experiment [31]; 0.006 mg/L (≈ 0.0206 µM) in experiment [32]; 0.006 mg/L (≈ 0.0206 µM) in experiment [33]; 0.006 mg/L (≈ 0.0206 µM) in experiment [34]; 0.04 mg/L (≈ 0.137 µM) in experiment [14]. Moreover, the MIC in experiment [35] worked out at 0.006 mg/L (≈ 0.0206 µM); in [36], 0.012 mg/L (≈ 0.0412 µM); in [37], 0.006 mg/L (≈ 0.0206 µM); in experiment [29] (read-out: MIC100), 0.01 mg/L (≈ 0.0343 µM); in [38], 0.006 mg/L (≈ 0.0206 µM); in experiment [39], 0.006 mg/L (≈ 0.0206 µM).
